Test results: the array DNA melting data of Ke et al. (doi:10.1101/2024.01.08.574731)

What was measured:
[1] = folding enthalpy; higher = less favourable; fluorescence melt of hairpins on a sequencing array, two-state fit; conditions: sodium 0.088 M
Outline: (§1)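 With Cy3 and quencher oligos annealed, library hairpins on a sequenced MiSeq flow cell were imaged for Cy3 fluorescence in 50 mM Na-HEPES pH 8.0, 25 mM NaCl, in 2.5 °C steps up to 60 °C. Melting temperature and folding enthalpy were derived from bootstrapped two-state fits of signals normalised to pre-quench Cy3 and to control constructs. Four replicates were combined by inverse variance, with fitted temperatures raised by 9.35 °C to match UV melts.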

[2] = melting temperature; fluorescence melt of hairpins on a sequencing array, two-state fit, raised by 9.35 °C to match UV melts; conditions: sodium 0.088 M
Outline: as §1

Row | Sequence | folding enthalpy [1] [kcal/mol] | Tm [2] [°C]
1 | GGTAGTGGAAACATTACC ((((.((....)).)))) | -34.3 | 41.6
2 | GGTGTGGGAAACTACACC (((((.(....).))))) | -46.6 | 52.6
3 | GGCGTACGAAAGTAAGCC (((.(((....))).))) | -35.1 | 59.3
4 | GAATGACGAAAGTCGTTC (((.(((....))).))) | -34.4 | 54.7
5 | GATAATGAAAATTATC ((((((....)))))) | -20.5 | 37.9
6 | GGGCAACGAAAGTTACCC (((.(((....))).))) | -38.9 | 52.2
7 | GTAGCTGGAAACAGCTGC (.(((((....))))).) | -26.3 | 55.2
8 | GCGGTGCGAAAGCATAGC ((..(((....)))..)) | -25.4 | 63.4
9 | GTAGTCCGAAAGGATAC (((.(((....)))))) | -15.8 | 38
10 | GTTCTTCCGAAAGGAAAC (((..(((....)))))) | -13.6 | 27.5
11 | GATTGCGGAAACGTGATC (((..((....))..))) | -30.6 | 40.7
12 | GTGGTTGGAAACAACTGC (..((((....))))..) | -17.6 | 43.4
13 | GATCTAGATGTAGATC ((((((....)))))) | -27.9 | 39.8
14 | GTCGTGCGAAAGCAGGAC (((.(((....))).))) | -35.9 | 64.5
15 | GATCGGCGCCCGATC ((((((...)))))) | -36.4 | 56.8
16 | GCTTTGCGAAAGCAGGGC ((..(((....)))..)) | -20.1 | 47
17 | GGATAGCCGAAAGGCTCC (((..(((....)))))) | -9.11 | 38.1
18 | GCTAGGGGAAACCCTGGC ((.((((....)))).)) | -36.9 | 53.4
19 | GTAGGCGAAAGCCTGTAC ((((((....)))..))) | -9.44 | 34.6
20 | GAAACCGAAAGGTGTTC ((((((....))).))) | -13 | 36.5
21 | GGATCCGGAAACGGGTCC (((.(((....))).))) | -43.7 | 59.4
22 | GGCGCAGCGAAAGCTGCC (((..(((....)))))) | -6.91 | 52.6
23 | GCAAACGCGAAAGCGTGC (((..(((....)))))) | -13.7 | 55.7

Row | Sequence | folding enthalpy [1] [kcal/mol] | Tm [2] [°C]
24 | GCCGCATCGAAAGATGGC (((..(((....)))))) | -11.4 | 46.9
25 | GGCATTGCGAAAGCAGCC (((..(((....)))))) | -16.4 | 50.7
26 | GTTCCCGAAAGGGATAAC ((((((....)))..))) | -10.2 | 36.5
27 | GTTGACGAAAGTCAAAAC ((((((....)))..))) | -11.5 | 38.4
28 | GATCCGAACCCGGATC ((((((....)))))) | -38.9 | 54.8
29 | GATGCCGAAAGGCGAATC ((((((....)))..))) | -9.65 | 36.9
30 | GCGCACGGAAACGTGCAC (.(((((....))))).) | -10.1 | 52.2
31 | GTACCTGGAAACGGGTAC (((((.(....).))))) | -41.8 | 50.4
32 | GCACATACGAAAGTATGC (((..(((....)))))) | -9.91 | 35.4
33 | GGGCTGGGAAACCAGCTC (.(((((....))))).) | -26.6 | 58.7
34 | GGCGGTTCGAAAGAAGCC (((..(((....)))))) | -16.6 | 41
35 | GTCAATCGAAAGATGAC (((.(((....)))))) | -25.7 | 45.9
36 | GATGGTGGAAACACTATC (((.(((....))).))) | -31 | 43.1
37 | GATCTAATAGTAGATC ((((((....)))))) | -29.4 | 33.7
38 | GGCTACGGAAACATAGCC (((((.(....).))))) | -28.8 | 43.8
39 | GCGGTCCCCGC ((((...)))) | -18 | 67.5
40 | GATCTACTATAGATC ((((((...)))))) | -25.1 | 40.5
41 | GCGAACGAAAGTTAACGC ((((((....)))..))) | -20.6 | 44.6
42 | GTGTCCGAAAGGATGCAC ((((((....)))..))) | -15.8 | 42.9
43 | GTACAAGCGAAAGCTTAC (((..(((....)))))) | -11.2 | 28.4
44 | GGATGTGGAAACACATCC (((((((....))))))) | -42.6 | 64.5
45 | GCGTGCGAAAGCAATCGC ((((((....)))..))) | -22.6 | 52.7
46 | GGAGGTGCGAAAGCATCC (((..(((....)))))) | -11.6 | 39.3

Row | Sequence | folding enthalpy [1] [kcal/mol] | Tm [2] [°C]
47 | GAAATCGGAAACGATTCC (.(((((....))))).) | -16.6 | 37.1
48 | GCGAGACCTCGC ((((....)))) | -13.8 | 56.5
49 | GAGGTGCGAAAGCACTC (((.(((....)))))) | -10 | 48.3
50 | GATCTCCACGAGATC ((((((...)))))) | -42 | 53.6
51 | GATCTATTTATAGATC ((((((....)))))) | -48.6 | 51.8
52 | GAACCCGAAAGGGGGTTC ((((((....)))..))) | -25.3 | 56
53 | GTGCAAGGAAACTTGTAC ((.((((....)))).)) | -32.5 | 45
54 | GCATTTGGAAACGAATGC (((((.(....).))))) | -41.8 | 49
55 | GATATAGAAATATATC ((((((....)))))) | -15 | 31.8
56 | GCAGAGGGAAACCTCTAC (.(((((....))))).) | -14.7 | 35.2
57 | GATCATCACGATGATC ((((((....)))))) | -42.6 | 51.8
58 | GGACCTGGAAACAGGCCC ((.((((....)))).)) | -25.8 | 52.7
59 | GATCTATGTTAGATC ((((((...)))))) | -27.7 | 41.3
60 | GATCACGGAAACGTAATC (((.(((....))).))) | -20.3 | 31.5
61 | GGAAACGAAAGTTTGTCC ((((((....)))..))) | -18.8 | 27.4
62 | GTCCTCCGAAAGGACGAC (((.(((....))).))) | -26.1 | 49.7
63 | GTAGATGGAAACACCTAC ((((.((....)).)))) | -20.9 | 32.9
64 | GTGAACGAAAGTTCACAC ((((((....)))..))) | -10.8 | 66.6
65 | GGTGCGGGAAACCACACC ((((.((....)).)))) | -54.3 | 51.1
66 | GATCGTGCTTACGATC ((((((....)))))) | -38.4 | 56.4
67 | GATCCACGCCTGGATC ((((((....)))))) | -36.9 | 52.3
68 | GGAAATGCGAAAGCATCC (((..(((....)))))) | -11.7 | 37.1
69 | GAAGACGAAAGTCGTTTC ((((((....)))..))) | -12.1 | 35.3

Row | Sequence | folding enthalpy [1] [kcal/mol] | Tm [2] [°C]
70 | GCCGCGCGAAAGCTTGGC (((..((....))..))) | -22.7 | 55.1
71 | GTGGCGGCGAAAGCCCAC (((..(((....)))))) | -15 | 54
72 | GAATGCGGAAACGCACTC ((.((((....)))).)) | -13.1 | 38.4
73 | GGACCTCGAAAGAGTCC (((.(((....)))))) | -32.7 | 49.8
74 | AGCTGGAAACAGCT (((((....))))) | -23.3 | 54.3
75 | GGCTGAGGAAACTCGGTC (.(.(((....))).).) | -25 | 40.8
76 | GGGAGCGGAAACGTTCCC ((((.((....)).)))) | -48.9 | 55.5
77 | GTGGTACGAAAGTATCAC (((.(((....))).))) | -47.3 | 54.2
78 | CGTGAACGGAAACGTACG (((..(((....)))))) | -21.1 | 35.3
79 | GCGATGCGAAAGCAGGGC ((..(((....)))..)) | -20.4 | 61.4
80 | GATCTCGCGAGAGATC ((((((....)))))) | -42.1 | 64.2
81 | GATCAACTACTTGATC ((((((....)))))) | -32.5 | 41.8
82 | GTCTACGAAAGTATAGAC ((((((....)))..))) | -24.4 | 36.2
83 | GCGAGCGAAAGCTTCCGC ((((((....)))..))) | -16.6 | 44.2
84 | GATCATAGGATGATC ((((((...)))))) | -30.8 | 48.3
85 | GATCAACGCATTGATC ((((((....)))))) | -34.6 | 46.2
86 | CGCGGAAGACTCCGCG ((((((....)))))) | -41.6 | 62.8
87 | GATCGGCATACCGATC ((((((....)))))) | -40.5 | 56.9
88 | GTAACTCGAAAGAGTAC (((.(((....)))))) | -15 | 42.4
89 | GTCCTGGAAACAGGAC ((((((....)))))) | -38.6 | 63
90 | GCAAGGCGAAAGCCCGGC ((..(((....)))..)) | -17.4 | 45.9
91 | GATCGGCTAACCGATC ((((((....)))))) | -42.2 | 56.5
92 | GCGTTCGACGC ((((...)))) | -23.7 | 53.8
